Screening data: PubChem, several laboratories
A selection: hits, their analogues and other compounds. The true share with any hit is near 2.3%.
Mac1 fbg inh: inhibitors of CD11b/CD18 adhesion to fibrinogen, primary screen, K562 cells, luminescence; Integrin beta-2 (Homo sapiens) + Integrin alpha-M (Homo sapiens), P05107+P11215; AID 1497, 2009; ATPlite luminescence; Mn2+ added to activate the integrin; 0.54% of 93,000 active; inhibition, % at 10 µM;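 active means primary inhibition of 50% or more at 10 µM, then 40% or more on retest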
Target sequence (P05107 whole entry, looked up, other chains not shown): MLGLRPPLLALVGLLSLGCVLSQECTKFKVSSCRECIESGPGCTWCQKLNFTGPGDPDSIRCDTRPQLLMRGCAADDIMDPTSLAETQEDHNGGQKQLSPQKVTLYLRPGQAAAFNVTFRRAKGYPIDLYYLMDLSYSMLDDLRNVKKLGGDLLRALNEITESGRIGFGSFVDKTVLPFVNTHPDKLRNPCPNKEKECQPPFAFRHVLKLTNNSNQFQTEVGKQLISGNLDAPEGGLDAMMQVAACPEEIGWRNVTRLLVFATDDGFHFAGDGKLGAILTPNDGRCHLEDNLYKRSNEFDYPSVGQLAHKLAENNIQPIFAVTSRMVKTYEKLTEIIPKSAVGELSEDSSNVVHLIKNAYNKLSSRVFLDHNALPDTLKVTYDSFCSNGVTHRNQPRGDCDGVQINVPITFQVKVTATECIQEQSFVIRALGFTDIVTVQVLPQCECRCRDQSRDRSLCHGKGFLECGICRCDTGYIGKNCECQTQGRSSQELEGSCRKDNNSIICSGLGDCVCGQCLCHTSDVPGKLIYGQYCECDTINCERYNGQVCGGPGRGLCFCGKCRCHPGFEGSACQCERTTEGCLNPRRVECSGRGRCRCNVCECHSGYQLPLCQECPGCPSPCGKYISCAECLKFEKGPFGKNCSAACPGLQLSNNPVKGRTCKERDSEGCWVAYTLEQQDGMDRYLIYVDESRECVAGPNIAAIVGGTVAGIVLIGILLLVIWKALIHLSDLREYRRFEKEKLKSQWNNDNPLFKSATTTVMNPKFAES
Pyk2 oligo antag: antagonists of Pyk2 self-association, primary screen, Q293 cells, FERM NanoBiT luminescence, HTS. Protein-tyrosine kinase 2-beta (Homo sapiens), Q14289. hits give low values. z-score (the deposit names both 25 µM and 10 µM). 0.83% of 99,000 active;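 active means Z-score of -3 or lower, scaled per plate to the spread of control and sample wells; inactive means z-score above -3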;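 further: negative z-score means lost luminescence so less FERM oligomerization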
E coli WT exp: growth inhibitors of wild-type E. coli, primary screen, strain BW25113, expanded library, OD600; 0.15% of 98,000 active; OD600 absorbance; growth inhibition, % at 100 µM; AID 710, 2007;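 active means growth inhibition above about 50% at one test dose, limit read from the data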;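 further: growth measured after 20 h incubation at 37 °C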
Mac1 fbg enh: enhancers of CD11b/CD18 adhesion to fibrinogen, primary screen, K562 cells, luminescence. activation, % at 10 µM. ATPlite luminescence. 0.07% of 93,000 active;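 active means 10 µM primary screen giving 50% or more activity, confirmed by 40% or more on retest at that dose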
tolC growth inh: growth inhibitors of E. coli tolC mutant, primary screen, strain BW25113 ΔtolC::kan, 384-well; OD615; growth inhibition, % at 10 µM (by protocol); 2.2% of 65,000 active; AID 573, 2007;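 active means growth inhibition at or above a cutoff equal to the mean over every tested compound plus 3 SD, cut at about 60% in these data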;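 further: growth measured after 20 h incubation at 37 °C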
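Signal: optical density read at 615 nm; Assay system: E. coli ΔtolC::kan strain BW25113; Times: 20 h incubation with compound, 37 °C; Dosing: 10 µM final, single dose.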
The depositor's hits bear a star; . = no result given.

SMILES | Mac1 fbg inh | Pyk2 oligo antag | E coli WT exp | Mac1 fbg enh | tolC growth inh
C=CCOC(=O)C(C#N)c1nc2ccccc2nc1N1CCN(Cc2ccccc2)CC1 (stereo unspecified) | 9.2 | -0.43 | -8.0 | 16.9 | 100.0*
COc1ccc(Nc2nc(N3CCCC3)c3ccccc3n2)cc1 | 99.4 | -2.66 | 20.0 | -8.8 | 76.2*
CCn1c(-c2ccc(N(C)C)cc2)nc2ccccc21 | 59.3* | 0.22 | 15.0 | -1.7 | 32.6
Cc1cc(N2CCCCC2)nc(SCc2ccc(C#N)cc2)n1 | -13.1 | -1.08 | 0.0 | -3.9 | 78.5*
COc1ccc(OC)c(C(=O)COC(=O)c2cc(C)oc2C)c1 | . | 0.97 | -4.0 | . | 61.0*
CCCCNCC(=O)Nc1sc(C)c(C)c1C(=O)OCC | . | -0.07 | . | . | .
O=C1C2C3C=CC([C@@H]2C(=O)N1C1CCCCC1)[C@H]1C(=O)N(C2CCCCC2)C(=O)C31 (stereo partly specified) | 9.3 | 0.27 | -7.0 | -0.4 | .
O=C(NC1CCCCC1)C(c1ccco1)N(Cc1cccs1)C(=O)Cn1nnc2ccccc21 (stereo unspecified) | 6.0 | -1.01 | . | -1.1 | 11.7
COc1nccnc1NS(=O)(=O)c1ccc(NS(=O)(=O)c2ccc(NC(C)=O)cc2)cc1 | 68.4* | 0.89 | -2.0 | -2.5 | .
Cc1ccc2cccc(S(=O)(=O)N3CCN(c4cccc(Cl)c4)CC3)c2n1 | 12.7 | -3.13* | -11.0 | -0.9 | 27.2
COc1ccccc1-n1cnnc1SCC(=O)Nc1nc(C)c(Cl)cc1Cl | 1.0 | 0.04 | -4.0 | 61.0 | .
O=C(CSc1n[nH]c(-c2ccco2)n1)N1c2ccccc2Sc2ccccc21 | 6.8 | -1.33 | 0.0 | 0.7 | 73.2*
N#Cc1ccccc1Sc1ccccc1C(=O)OCc1nnc(-c2ccccc2)o1 | -8.9 | -3.69* | -19.0 | -1.3 | 36.1
O=C(N/N=C/C1CCCCC1)c1cc(Cl)ccc1O | . | -0.42 | 50.0* | . | .
CC(C)Oc1ccc(C2CC(=O)N(c3ccc(N(C)C)cc3)C2=O)cc1 (stereo unspecified) | . | -4.23* | . | . | .
CCOC(=O)N1CCN(c2nc3ccccc3nc2C(C#N)S(=O)(=O)c2ccc(C)cc2)CC1 (stereo unspecified) | 63.0 | -0.2 | -1.0 | -1.9 | 76.9*
O=C(Nc1ccccc1N1CCCCC1)c1ccccc1F | 17.1 | 1.6 | 2.0 | -3.2 | 87.7*
O=C(Nc1nc(-c2ccc(Cl)s2)cs1)c1cccs1 | -0.2 | -2.97 | -24.0 | -1.1 | 11.9
CC1=C(C(=O)OC2CCCCCC2)C(c2ccc(C)o2)C2=C(CCCC2=O)N1 (stereo unspecified) | . | -1.19 | -7.0 | . | 100.0*
Cn1c(=O)c(C(=O)Nc2cccnc2)c(O)c2ccccc21 | . | . | . | . | 8.4
CCCOC(=O)c1ccc(Oc2c(-c3ccc(OC)cc3O)n[nH]c2C)cc1 | 12.6 | -1.1 | 2.0 | -4.3 | 54.7
COc1cc(C(=O)Nc2ccc3c(c2)Cc2cc(NC(=O)c4cc(OC)c(OC)c(OC)c4)ccc2-3)cc(OC)c1OC | -11.0 | . | . | 25.1 | .
CCc1cccc(NC(=O)c2ccc(NS(=O)(=O)c3c(C)noc3C)cc2)c1 | -0.2 | 0.49 | 14.0 | -0.1 | 76.8*
CC1CCCCN1S(=O)(=O)c1ccc(NC(=O)c2cccc(-n3cnnn3)c2)cc1 (stereo unspecified) | 12.5 | -0.71 | -2.0 | 0.2 | 47.3
O=C(CN(C(=O)CNC(=O)c1ccco1)c1ccc(Cl)c(Cl)c1)NC1CCCCC1 | -2.2 | -0.64 | 9.0 | -0.3 | 72.0*
SMILES | Mac1 fbg inh | Pyk2 oligo antag | E coli WT exp | Mac1 fbg enh | tolC growth inh
CCOc1ccc(-c2n[nH]c(C)c2Oc2ccccc2OC)c(O)c1 | 3.3 | -2.53 | 11.0 | -1.2 | 95.1*
Cc1ccc(C(C#N)c2ccc(C(=O)c3ccc(F)cc3)cc2)cc1 (stereo unspecified) | 94.6 | -1.91 | -17.0 | -5.8 | .
CC(C)Cn1c(SCC(=O)NC(=O)NC2CCCC2)nc2ccccc21 | 1.8 | -3.35* | 4.0 | -1.8 | 50.9
c1cncc(-c2nc(NCc3ccco3)c3ccccc3n2)c1 | -3.7 | -0.08 | 2.0 | -1.7 | 30.3
COc1ccc(NC(=O)C2CCCN2c2ccc(OC)c(OC)c2)cc1OC (stereo unspecified) | -23.9 | -0.8 | -1.0 | -1.9 | -4.7
O=C(CSCc1cccc(Cl)c1)Nc1ccccc1-c1ccccc1 | -20.1 | . | . | -3.6 | .
C=CCN(CC=C)S(=O)(=O)c1ccc2nc(NC(=O)C(C)C)sc2c1 | 11.8 | -2.99 | 5.0 | -1.9 | 100.0*
Cc1ccc(N(CC(=O)Nc2cccc(C)c2)S(=O)(=O)c2cccc3nonc23)cc1 | 9.9 | -1.04 | -7.0 | -2.0 | 61.9*
O=C(Nc1nc(-c2ccccc2)ns1)c1cccs1 | 38.9 | -0.49 | -4.0 | -1.6 | 64.2*
CN(C)C(=O)Cn1c(SCC(=O)NC2CCCCC2)nc2ccccc21 | . | 0.08 | -2.0 | . | -17.2
COc1ccc(-c2nnc(SCC(=O)NCc3cccs3)n2C(C)C)cc1 | 6.0 | 0.77 | 9.0 | -1.6 | .
CC12COC3(C(N)=O)CC1CCC32C (stereo unspecified) | -12.5 | . | . | 17.6 | .
CCCn1c(SCC(=O)N2c3ccc(F)cc3CCC2C)nnc1-c1ccccn1 (stereo unspecified) | . | -0.95 | . | . | .
OCCSc1c(F)c(SCCO)c(SCCO)c(F)c1SCCO | 3.0 | -0.07 | 3.0 | 3.1 | 3.4
N#CC1=C(SCC(=O)c2cc3ccccc3oc2=O)NC(=O)C(C#N)C12CCCC2 (stereo unspecified) | 1.1 | -0.48 | -2.0 | -0.2 | 60.7*
CC1CCCN(S(=O)(=O)c2ccc(NC(=O)c3cccc(-n4cnnn4)c3)cc2)C1 (stereo unspecified) | -10.4 | -0.81 | -10.0 | 0.5 | 72.9*
COc1ccc(C2NC(=O)c3sc4nc(C)c(C(C)=O)c(-c5ccc(Cl)cc5)c4c3N2)cc1 (stereo unspecified) | 28.4 | 0.6 | -12.0 | 2.1 | .
S=c1[nH]c2cc(Cl)ccc2s1 | . | 2.08 | 53.0* | . | .
CCn1c(-c2ccc(N)cc2)nc2ccccc21 | -0.5 | . | 11.0 | 6.8 | -3.4
Cc1ccc(CN(C(=O)Cn2nnc3ccccc32)C(C(=O)NCc2ccco2)c2cccs2)cc1 (stereo unspecified) | 1.4 | -1.94 | -12.0 | 0.0 | 8.6
O=C(COc1ccc(Cl)cc1Cl)NC(=O)N1CCOCC1 | -1.4 | 0.13 | 9.0 | 1.2 | -11.2
CCc1c(C#N)c(SCc2c(C)noc2C)nc2c1C(=O)CC(C)(C)C2 | . | . | . | . | 62.7*
COCCn1c(C)cc(C2=NNC(=Nc3ccc(OC)cc3)SC2)c1C | 23.0 | -0.39 | -1.0 | 81.4* | .
O=S(=O)(NCCSc1ccc(Cl)cc1)c1ccc2c(c1)OCCO2 | 69.7 | -1.41 | -8.0 | -3.4 | 100.0*
Nc1nc(NC(=O)Cc2ccccc2)nn1-c1ccccc1 | 1.5 | 0.51 | 2.0 | 0.5 | 4.6
CC(C)Cn1c(=O)c(C(=O)Nc2ccncc2)c(O)c2ccccc21 | . | . | . | . | 96.1*
C=C(C)COc1ccc(-c2n[nH]c(C)c2Oc2ccccc2OC)c(O)c1 | 10.6 | -2.59 | 9.0 | -1.3 | 87.7*
